# According to paper PMC4308698 (Scientific Reports, 2015):
# “Also recorded” adds a separate entry of the source.
# Tests used:
# AlinCSP4 [1] = target: T1, AlinCSP4 (Adelphocoris lineolatus, UniProt K9J9S0); assay: Fluorescence competitive binding assay with 1-NPN as probe, recombinant AlinCSP4; details: for binding to AlinCSP4 (in words): competitive binding with 1-NPN
# T1 sequence (K9J9S0 20-127): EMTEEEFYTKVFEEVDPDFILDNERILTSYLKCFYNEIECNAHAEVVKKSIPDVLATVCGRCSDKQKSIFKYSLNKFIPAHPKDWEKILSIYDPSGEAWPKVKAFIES
# How it was run: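 Refolded, His-tag-cleaved recombinant protein at 2 μM and 1-NPN at 2 μM in Tris-HCl pH 7.4 were titrated with 1 mM competitor stock to 2–30 μM final, at 25°C. Excitation was 337 nm, with emission read at 390–460 nm. IC50 is the competitor level that halves 1-NPN fluorescence, and Ki = IC50/(1+[1-NPN]/K1-NPN). IC50 <20 μM was taken as good binding; Ki was not calculated when IC50 >30 μM.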
# [2] = system: antennae of female and male adults of A. lineolatus; details: exceptions at 10% level; cited from earlier work
# [3] = system: antennae of female and male adults of A. lineolatus; assay: Electroantennogram; parameters: species or system Adelphocoris lineolatus; details: 0.01%, 0.1%, 1%, 10% v/v, normalized to 10% 3-hexanone
# How it was run: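 Antennae were excised from newly emerged lab-reared adults (green beans and 10% honey, 14L:10D, 29±1°C) and mounted between two electrodes with electrode gel. A 10 μL aliquot per dose was delivered in an air stream of 10 ml/sec, and signals were recorded for 5 s from 1 s before the stimulus. Paraffin oil served as control. Six antennae per sex were tested per compound, given as normalized mean ± SE and compared by one-way ANOVA (α=0.05).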
# AlinCSP4 [4] = target: T1, AlinCSP4; assay: Binding of fluorescent probe 1-NPN to recombinant AlinCSP4
# How it was run: (§1)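 Recombinant mature protein (E. coli BL21(DE3), pET30a(+)) was refolded from inclusion bodies, purified by two rounds of Ni affinity, and had the His-tag removed with enterokinase. 2 μM protein in 50 mM Tris-HCl pH 7.4 was titrated with 1 mM 1-NPN in methanol (stock) to 1–16 μM final, at 25°C. Excitation was 337 nm; emission peak was read at 390–460 nm. Analysis assumed 1:1 stoichiometry with fully active protein, using a Scatchard plot.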
# AlinCSP5 = target: T2, AlinCSP5 (Adelphocoris lineolatus, UniProt K9J9X7); assay: Binding of fluorescent probe 1-NPN to recombinant AlinCSP5
# T2 sequence (K9J9X7 22-127): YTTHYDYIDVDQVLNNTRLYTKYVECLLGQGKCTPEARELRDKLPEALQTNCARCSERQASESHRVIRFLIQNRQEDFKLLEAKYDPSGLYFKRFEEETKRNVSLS
# How it was run: as §1
# AlinCSP6 = target: T3, AlinCSP6 (Adelphocoris lineolatus, UniProt K9J9R7); assay: Binding of fluorescent probe 1-NPN to recombinant AlinCSP6
# T3 sequence (K9J9R7 20-132): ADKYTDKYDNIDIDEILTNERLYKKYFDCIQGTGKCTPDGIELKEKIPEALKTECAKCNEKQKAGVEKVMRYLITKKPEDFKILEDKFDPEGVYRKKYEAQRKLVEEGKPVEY
# How it was run: as §1
# [5] = system: female adults of A. lineolatus; details: plant volatile emitted by Bt cotton plants; cited from earlier work
# AlinCSP1 = details: cited from earlier work
Molecule,IC50 (AlinCSP4 [1]) [µM],other results
C=CC(C)(O)CCC=C(C)CCC=C(C)C (mixture of isomers) [Nerolidol],2 ± 0.17,EAG response of terpenoids (in words) [2]: good EAG responses
"Cc1ccc(C=O)cc1C [3,4-Dimethyl-benzaldehyde]",10.6 ± 0.75,
CC(=O)CCC=C(C)C [6-Methyl-5-hepten-2-one],20.2 ± 2.62,
CC(=O)c1ccccc1 [Acetophenone],27.5 ± 1.73,
O=Cc1ccccc1 [Benzaldehyde],14.3 ± 1.86,
CCCCOC(=O)CCC [Butyl butyrate],21.1 ± 0.51,
CCCC(=O)OCC [Ethyl butyrate],9.81 ± 1.55,
CCCCCCC=O [Heptanal],11.4 ± 0.47,
CCCCCC=O [Hexanal],10.5 ± 2.11,
CCCCCCOC(=O)CCC [Hexyl butyrate],9.22 ± 1.77,EAG response (in words) [3]: more sensitive EAG responses
CCCCCCOC(=O)CCCCC [Hexyl hexanoate],2.36 ± 0.21,
c1ccc2[nH]ccc2c1 [Indole],23.3 ± 1.6,
"CCCCCCO [Ligand 1-Hexanol, 1-Hexanol]",12.5 ± 0.88,
"c1ccc(Nc2cccc3ccccc23)cc1 [Ligand 1-NPN, N-phenyl-1-naphthylamine]",,Kd (AlinCSP4 [4]): 2800 ± 400 nM; Kd (AlinCSP5): 4.2 ± 0.5 µM; Kd (AlinCSP6): 8.3 ± 1.8 µM
"CCCCCC(C)=O [Ligand 2-Heptanone, 2-Heptanone]",27.3 ± 0.6,
"CCCCC(C)O (stereo not drawn) [Ligand 2-Hexanol, 2-Hexanol]",9.63 ± 0.3,
"CCCCC(C)=O [Ligand 2-Hexanone, 2-Hexanone]",25.7 ± 0.53,
"CCCCCCC(C)=O [Ligand 2-Octanone, 2-Octanone]",25.2 ± 2.39,

Molecule,IC50 (AlinCSP4 [1]) [µM],other results
"CCCC(=O)CC [Ligand 3-Hexanone, 3-Hexanone]",24.2 ± 0.84,attraction of female adults (in words) [5]: strongly attract
C=C(C)[C@H]1CC=C(C)CC1 [Limonene],,binding to AlinCSP4 (in words) (AlinCSP4 [1]): no binding; EAG response of terpenoids (in words) [2]: good EAG responses
COC(=O)c1ccccc1O [Methyl salicylate],12.7 ± 2.01,
C=CC(=C)CCC=C(C)C [Myrcene],20.1 ± 0.81,
CCCCCCCCC=O [Nonanal],13 ± 1.43,
CCCCCCCCCOC(C)=O [Nonyl acetate],5.83 ± 0.44,
CCCCCCCC=O [Octanal],10.9 ± 0.86,
CCCCCCCCCCC [Undecane],7.13 ± 1.29,
CC/C=C\CCO [cis-3-Hexen-1-ol],21.7 ± 0.88,
CC/C=C\CCOC(C)=O [cis-3-hexenyl acetate],> 30,binding to AlinCSP4 (in words) (AlinCSP4 [1]): no binding; also recorded: no or very weak binding; binding affinity to AlinCSP1 (in words) (AlinCSP1): very good binding affinity
CCC/C=C/C=O [trans-2-Hexenal],16.3 ± 0.51,
CCC/C=C/COC(=O)CCC [trans-2-hexenyl butyrate],11 ± 2.09,EAG response (in words) [3]: more sensitive EAG responses
"C=C/C(C)=C/CC=C(C)C [trans-β-Ocimene, trans -β-Ocimene]",,binding to AlinCSP4 (in words) (AlinCSP4 [1]): no binding
CC1=CC[C@H](C(C)C)C=C1 [α-Phellandrene],> 30,binding to AlinCSP4 (in words) (AlinCSP4 [1]): no binding; EAG response of terpenoids (in words) [2]: good EAG responses
C=C1CC/C=C(\C)CC[C@@H]2[C@@H]1CC2(C)C [β-Caryophyllene],2.26 ± 0.26,
CC(=O)/C=C/C1=C(C)CCCC1(C)C [β-Ionone],10.1 ± 1.24,
C=C1CCC2CC1C2(C)C (stereo not drawn) [β-Pinene],> 30,binding to AlinCSP4 (in words) (AlinCSP4 [1]): no binding
(+)-α-Pinene,,binding to AlinCSP4 (in words) (AlinCSP4 [1]): no binding
